MrgX1 agonist: agonists of human MrgX1 receptor; B-score at 10 µM; AID 588627; Q96LB2; hit rate 0.44% among 310,000; MrgX1-HEK293 cells, Fluo-4 calcium fluorescence, agonist mode; stronger effect = higher value;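 active = calcium response B-score plate-corrected fluorescence ratio at least 3 library SD, with starting fluorescence B-score inside 5 SD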
Target sequence (Q96LB2 whole entry, looked up): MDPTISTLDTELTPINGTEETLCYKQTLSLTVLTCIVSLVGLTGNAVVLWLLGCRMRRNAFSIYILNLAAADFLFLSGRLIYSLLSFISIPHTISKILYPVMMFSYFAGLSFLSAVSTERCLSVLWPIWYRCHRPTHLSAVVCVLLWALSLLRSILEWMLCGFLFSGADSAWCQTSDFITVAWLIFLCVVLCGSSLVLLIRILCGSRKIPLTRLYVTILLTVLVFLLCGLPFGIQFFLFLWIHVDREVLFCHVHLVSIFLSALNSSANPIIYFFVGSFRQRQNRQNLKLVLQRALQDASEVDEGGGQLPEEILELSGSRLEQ
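Test system: HEK293 cells stably expressing human MrgX1 receptor; Input: fifteen thousand cells per well; Dosing: compound delivered in addition one of three; Schedule: overnight seeding, then 1 h dark dye loading; Technique: Fluo-4 NW calcium fluorescence; Measure: B-scored fluorescence response ratio; Controls: positive and negative controls per plate.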
MrgX1 antag: antagonists of human MrgX1 receptor; B-score at 10 µM; MRGX1-HEK293 calcium flux, Fluo-4, BAM8-22 antagonism; stronger effect = lower value; hit rate 1.3% among 310,000; Q96LB2; AID 588676;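 active = calcium-response B-score plate-corrected more than 3 library SD below zero, starting fluorescence within 5 deviations, no agonist response on first addition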;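 also: peak minus trough fluorescence over baseline after final BAM8-22 challenge near maximal dose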
RGS4 inh: human RGS4 inhibition; P49798; HEK293 M3R/RGS4 inducible, Fluo-4 calcium flux; stronger effect = higher value; triggered by carbachol at its EC20; B-score at 10 µM; hit rate 0.45% among 310,000;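 active = B-score, a plate-corrected calcium signal, over three deviations above library mean, with baseline fluorescence within five deviations of library mean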;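 also: RGS4 expression induced by doxycycline in cells with stable M3 receptor; B-score is computed from the integrated fluorescence ratio over baseline after carbachol; higher B-score means a larger calcium signal and so more RGS4 inhibition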
Target sequence (P49798 whole entry, looked up): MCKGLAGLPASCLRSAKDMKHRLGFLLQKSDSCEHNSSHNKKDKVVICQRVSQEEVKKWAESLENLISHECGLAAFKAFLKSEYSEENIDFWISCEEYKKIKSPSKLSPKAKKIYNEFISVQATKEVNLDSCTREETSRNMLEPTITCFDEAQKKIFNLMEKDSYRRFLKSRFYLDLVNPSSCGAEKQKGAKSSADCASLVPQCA
MrgX1 PAM: allosterically activates human MrgX1 receptor signaling; Q96LB2; MrgX1-HEK293, Fluo-4 calcium flux, FDSS; stronger effect = higher value; B-score at 10 µM; hit rate 0.63% among 310,000; AID 588675;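 active = plate-corrected calcium response at least 3 library SD above typical, normal starting fluorescence, not activating the receptor alone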;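 also: compound read alongside a low EC10 to EC30 dose of BAM8-22 agonist; peak minus trough fluorescence over baseline measured at the second addition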
RGS4 act: potentiators or activators of RGS4; HEK293 M3R/inducible RGS4, carbachol calcium flux Fluo4; stronger effect = lower value; B-score at 10 µM; hit rate 0.92% among 310,000; AID 463111;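 active = B-score of the integrated calcium signal more than 4 SD below the library mean, with starting fluorescence not abnormally high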;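 also: negative B-score means reduced calcium response which marks RGS4 activation or potentiation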
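Assay system: HEK293 FlpIn-TREx cells, stable M3R, doxycycline-inducible RGS4 / Probe or stimulus: carbachol, ECmax concentration / Times: overnight RGS4 induction, 30 min dye load 37 °C, 20 min compound RT / Signal: kinetic calcium fluorescence imaging with Fluo4-AM dye, 2 µM / Measure: Agonist-evoked peak-minus-minimum fluorescence over baseline, integrated ratio, B score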
RGS4 block valid: validation of RGS4 inhibitors; shares compounds with RGS4 inh; HEK293 M3R/RGS4, carbachol calcium Fluo-4 fluorescence; carbachol added at its EC20; 0 = buffer wells, 100 = carbachol control; calcium response, % at 10 µM; hit rate 65% among 1,700; AID 492999;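 active = duplicate-averaged calcium response above the buffer-only control mean plus 5 SD of those controls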;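 also: integrated fluorescence ratio F max minus min over baseline F0; higher response in RGS4-induced cells means RGS4 inhibition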
M3R Ca ctr: checks RGS4 inhibitor effects in non-induced HEK293 M3R cells; activity (percent), % at 10 µM; hit rate 20% among 1,900; AID 493000; carbachol calcium Fluo-4; submaximal (EC20) carbachol stimulus; buffer wells 0%, carbachol control wells 100%; shares compounds with RGS4 inh; call rule not given here;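 also: RGS4 induction absent so cells express M3R without RGS4; higher means more calcium signal and flags a non-specific hit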
M3R basal Ca ctr: signal in non-induced cells without carbachol, RGS4 inhibitor counter-screen; hit rate 22% among 1,900; shares compounds with RGS4 inh; calcium response (agonist-mode artifact), % at 10 µM; HEK293 M3R/RGS4 non-induced, Fluo-4 calcium, no carbachol; normalised: buffer wells 0%, carbachol wells 100%; AID 493001;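 active = duplicate-averaged calcium rise in uninduced cells above buffer wells' mean plus 5 SD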
* hit, by the source's call. The list is not random: actives were taken first. Their share in the collection is about 3.5%.

What do the screens show for `O=C(NNc1ccccc1)Nc1ccccc1F`?
MrgX1 agonist: inactive; MrgX1 antag: inactive; RGS4 inh: inactive; MrgX1 PAM: inactive; RGS4 act: inactive

How did O=c1nc(N2CCCCC2)nc(Nc2ccccc2)[nH]1 do in these assays?
MrgX1 agonist: inactive; MrgX1 antag: inactive; RGS4 inh: inactive; MrgX1 PAM: inactive; RGS4 act: inactive; RGS4 block valid: inactive; M3R Ca ctr: inactive; M3R basal Ca ctr: inactive

How did Oc1c(Br)cc(Cl)cc1C=Nc1ccc(N2CCOCC2)cc1 do in these assays?
MrgX1 agonist: inactive; MrgX1 antag: inactive; RGS4 inh: inactive; MrgX1 PAM: inactive; RGS4 act: inactive; M3R Ca ctr: inactive; M3R basal Ca ctr: 26%*

What do the screens show for `NC(=O)Cn1cnc2c(nnn2-c2ccc(F)cc2)c1=O`?
MrgX1 agonist: inactive; MrgX1 antag: inactive; RGS4 inh: inactive; MrgX1 PAM: inactive; RGS4 act: inactive

Results for COc1ccc(NC(=O)c2ccc(NC(=O)CN(C)CC(=O)Nc3c(C)cccc3C)cc2)cc1 ?
MrgX1 agonist: inactive; MrgX1 antag: inactive; RGS4 inh: inactive; MrgX1 PAM: inactive; RGS4 act: inactive

What do the screens show for `CCc1c(O)nc(SCC(=O)Nc2nc3ccccc3s2)n(C2CCCCC2)c1=O`?
MrgX1 agonist: inactive; MrgX1 antag: inactive; RGS4 inh: 5.8*; MrgX1 PAM: inactive; RGS4 act: inactive; RGS4 block valid: 37%*; M3R Ca ctr: inactive; M3R basal Ca ctr: inactive

What do the screens show for `CCC[C@H](CN[C@@H](CNC)[C@H](C)CC)NCCc1cc(C(F)(F)F)cc(C(F)(F)F)c1`?
MrgX1 agonist: inactive; MrgX1 antag: inactive; RGS4 inh: inactive; MrgX1 PAM: inactive; RGS4 act: inactive

What do the screens show for `c1ccc(Oc2cc(-c3ccccc3)nc(-c3ccccc3)n2)cc1`?
MrgX1 agonist: inactive; MrgX1 antag: inactive; RGS4 inh: inactive; MrgX1 PAM: inactive; RGS4 act: inactive

Results for CC(=O)Nc1ccc(CN2CCCCCCC2)cc1 ?
MrgX1 agonist: inactive; MrgX1 antag: inactive; RGS4 inh: inactive; MrgX1 PAM: inactive; RGS4 act: inactive

What do the screens show for `CCC(=O)N(CCc1ccccc1)Cc1cc2ccc(OC)cc2[nH]c1=O`?
MrgX1 agonist: inactive; MrgX1 antag: inactive; RGS4 inh: inactive; MrgX1 PAM: inactive; RGS4 act: inactive

What do the screens show for `CC(C)(C)c1ccc(NNC(=O)C2CCC2)cc1`?
MrgX1 agonist: inactive; MrgX1 antag: inactive; RGS4 inh: inactive; MrgX1 PAM: inactive; RGS4 act: inactive

What do the screens show for `COc1ccc(/C=N/Nc2nc(-c3cccc(S(=O)(=O)N4CCCC4)c3)cs2)cc1OC`?
MrgX1 agonist: inactive; MrgX1 antag: inactive; RGS4 inh: inactive; MrgX1 PAM: inactive; RGS4 act: inactive

What do the screens show for `C=CCN1C(=O)c2cccc3c(N4CCCCC4)ccc(c23)C1=O`?
MrgX1 agonist: inactive; MrgX1 antag: inactive; RGS4 inh: inactive; MrgX1 PAM: inactive; RGS4 act: inactive

What do the screens show for `Cc1ccc(S(=O)(=O)N/N=C/c2ccc(OCC(=O)NC(C)C)cc2)cc1`?
MrgX1 agonist: inactive; MrgX1 antag: inactive; RGS4 inh: inactive; MrgX1 PAM: inactive; RGS4 act: inactive

Results for CC(C)(C)NC(=O)CSc1nnc(CN2CCCCCC2=O)n1-c1ccccn1 ?
MrgX1 agonist: inactive; MrgX1 antag: inactive; RGS4 inh: inactive; MrgX1 PAM: inactive; RGS4 act: inactive

Results for Cc1c(NC(=O)CC2NC(=O)NC2=O)c(=O)n(-c2ccccc2)n1C (stereo not drawn) ?
MrgX1 agonist: inactive; MrgX1 antag: inactive; RGS4 inh: inactive; MrgX1 PAM: inactive; RGS4 act: inactive

How did COC(=O)/C(C#N)=C/c1cc(C)sc1C do in these assays?
MrgX1 agonist: inactive; MrgX1 antag: inactive; RGS4 inh: inactive; MrgX1 PAM: inactive; RGS4 act: inactive

How did O=C(CSc1nnc(CNC(=O)c2c(F)cccc2F)o1)NCC1CCCO1 (stereo not drawn) do in these assays?
MrgX1 agonist: inactive; MrgX1 antag: inactive; RGS4 inh: inactive; MrgX1 PAM: inactive; RGS4 act: inactive

What do the screens show for `Nc1nc(Nc2cccc(Cl)c2)nc(NCc2ccco2)c1[N+](=O)[O-]`?
MrgX1 agonist: inactive; MrgX1 antag: inactive; RGS4 inh: 17*; MrgX1 PAM: inactive; RGS4 act: inactive; RGS4 block valid: 11%*; M3R Ca ctr: inactive; M3R basal Ca ctr: inactive

How did COc1ccc(OC)c(S(=O)(=O)N2CCCC(C(=O)N3CCCC3)C2)c1 (stereo not drawn) do in these assays?
MrgX1 agonist: inactive; MrgX1 antag: inactive; RGS4 inh: inactive; MrgX1 PAM: inactive; RGS4 act: inactive; RGS4 block valid: inactive; M3R Ca ctr: inactive; M3R basal Ca ctr: inactive

Results for CCOC(=O)[C@@H]1[C@H]2COc3ccccc3[C@@H]2N2C(=O)N(c3ccc(OC)cc3)C(=O)[C@@]12C ?
MrgX1 agonist: inactive; MrgX1 antag: inactive; RGS4 inh: inactive; MrgX1 PAM: inactive; RGS4 act: inactive; RGS4 block valid: inactive; M3R Ca ctr: inactive; M3R basal Ca ctr: inactive

How did O=C(CN1C(=O)S/C(=C\c2ccccn2)C1=O)Nc1ccccc1 do in these assays?
MrgX1 agonist: inactive; MrgX1 antag: inactive; RGS4 inh: inactive; MrgX1 PAM: inactive; RGS4 act: inactive
